ChEMBL document CHEMBL1152541, “Staurosporine tethered peptide ligands that target cAMP-dependent protein kinase (PKA): optimization and selectivity profiling” (Bioorg Med Chem, 2009)
Each block holds one compound with its values, some of them ahead of it. *1 amine or outer side, *2 acyl side, *3 side chain or, on linkers, in order; H or OH if unused. Where a SMILES comes first, the peptide text is derived from it. Bridges are numbered along the chain shown (N, C = ends). [ ]: non-standard residue; d: D form. The star is where a group is joined. Staurosporine = CO[C@@H]1[C@H](N(C)*)C[C@H]2O[C@]1(C)n1c3ccccc3c3c4c(c5c6ccccc6n2c5c31)C(=O)NC4; Suc = O=C(CCC(=O)[*:2])[*:1]; Dap = NC[C@H](N)C(=O)O; βAla = NCCC(=O)O

Experiments:
[1] = target: High affinity nerve growth factor receptor (Homo sapiens) (UniProt P04629); experiment: Binding affinity to human TRKA at 500 nM by cell-based competition binding assay relative to control in presence of DTT
[2] = target: T1, NUAK family SNF1-like kinase 2 (Homo sapiens) (UniProt Q9H093); experiment: Binding affinity to human SNARK at 500 nM by cell-based competition binding assay relative to control in presence of DTT
T1 sequence (whole entry): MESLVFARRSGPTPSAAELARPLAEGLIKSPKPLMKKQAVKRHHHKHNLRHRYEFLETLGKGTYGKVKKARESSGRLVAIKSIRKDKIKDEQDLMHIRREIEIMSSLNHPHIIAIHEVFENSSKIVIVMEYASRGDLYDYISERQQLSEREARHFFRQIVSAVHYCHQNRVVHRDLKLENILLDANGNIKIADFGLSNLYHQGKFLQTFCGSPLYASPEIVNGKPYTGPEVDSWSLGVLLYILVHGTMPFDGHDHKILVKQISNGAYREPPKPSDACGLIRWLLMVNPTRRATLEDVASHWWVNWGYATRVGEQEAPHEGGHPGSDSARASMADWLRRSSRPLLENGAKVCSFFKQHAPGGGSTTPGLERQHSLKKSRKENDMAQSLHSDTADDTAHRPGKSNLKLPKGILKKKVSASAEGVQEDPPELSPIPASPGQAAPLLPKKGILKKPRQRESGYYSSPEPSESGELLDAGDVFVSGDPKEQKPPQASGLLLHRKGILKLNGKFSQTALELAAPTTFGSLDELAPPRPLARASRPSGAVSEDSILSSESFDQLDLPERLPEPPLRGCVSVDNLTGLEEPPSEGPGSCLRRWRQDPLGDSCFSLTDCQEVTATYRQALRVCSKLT

[3] = target: Phosphatidylinositol 4,5-bisphosphate 3-kinase catalytic subunit gamma isoform (Homo sapiens) (UniProt P48736); experiment: Binding affinity to human PIK3Cgamma at 500 nM by cell-based competition binding assay relative to control in presence of DTT
[4] = target: Cyclin-dependent kinase 3 (Homo sapiens) (UniProt Q00526); experiment: Binding affinity to human CDK3 at 200 nM by cell-based competition binding assay relative to control in presence of DTT
In short: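 Kinase binding profiling ran on a commercial (Ambit) competitive binding screen against a panel of 90 kinases. The screen used reducing conditions with 7.5 mM DTT. To withstand the DTT, the bivalent ligand was tested as its amide isostere, with the disulfide replaced. A staurosporine derivative carrying a 3 β-alanine linker was run as the reference compound.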

[5] = target: T2, Serine/threonine-protein kinase Chk1 (Homo sapiens) (UniProt O14757); experiment: Binding affinity to human CHEK1 at 200 nM by cell-based competition binding assay relative to control in presence of DTT
T2 sequence (whole entry): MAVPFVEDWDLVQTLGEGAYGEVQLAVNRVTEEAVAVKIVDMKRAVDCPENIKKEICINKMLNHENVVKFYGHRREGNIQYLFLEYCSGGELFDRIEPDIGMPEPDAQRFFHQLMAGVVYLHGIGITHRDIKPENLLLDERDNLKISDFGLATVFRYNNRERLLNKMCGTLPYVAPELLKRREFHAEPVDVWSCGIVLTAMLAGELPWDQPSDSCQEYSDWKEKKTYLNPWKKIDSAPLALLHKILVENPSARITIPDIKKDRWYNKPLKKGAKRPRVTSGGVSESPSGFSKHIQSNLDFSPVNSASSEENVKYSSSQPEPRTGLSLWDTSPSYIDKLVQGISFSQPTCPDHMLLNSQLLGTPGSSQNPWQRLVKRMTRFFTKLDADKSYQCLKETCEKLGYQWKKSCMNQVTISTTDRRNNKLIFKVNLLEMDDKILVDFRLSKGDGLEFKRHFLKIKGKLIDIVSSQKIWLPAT
In short: (§1)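 Commercial (Ambit) competitive kinase-binding panel of 90 kinases measured the binding profile. Run under reducing conditions of 7.5 mM DTT. Binding is expressed relative to control.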

[6] = target: Serine/threonine-protein kinase pim-2 (Homo sapiens) (UniProt Q9P1W9); experiment: Binding affinity to human PIM2 at 200 nM by cell-based competition binding assay relative to control in presence of DTT
[7] = target: Serine/threonine-protein kinase pim-1 (Homo sapiens) (UniProt P11309); experiment: Binding affinity to human PIM1 at 200 nM by cell-based competition binding assay relative to control in presence of DTT
[8] = target: Vascular endothelial growth factor receptor 2 (Homo sapiens) (UniProt P35968); experiment: Binding affinity to human VEGFR2 at 50 nM by cell-based competition binding assay relative to control in presence of DTT
[9] = target: Epidermal growth factor receptor (Homo sapiens) (UniProt P00533); experiment: Binding affinity to human EGFR at 50 nM by cell-based competition binding assay relative to control in presence of DTT; in short: as §1
[10] = target: Aurora kinase B (Homo sapiens) (UniProt Q96GD4); experiment: Binding affinity to human aurora kinase B at 50 nM by cell-based competition binding assay relative to control in presence of DTT
[11] = target: Receptor-type tyrosine-protein kinase FLT3 (Homo sapiens) (UniProt P36888); experiment: Binding affinity to human FLT3 at 50 nM by cell-based competition binding assay relative to control in presence of DTT; in short: as §1
[12] = target: Serine/threonine-protein kinase pim-2 (Homo sapiens) (UniProt Q9P1W9); experiment: Binding affinity to human PIM2 at 50 nM by cell-based competition binding assay relative to control in presence of DTT

Activity [1]: 13%
Activity [2]: 3.2%
Activity [3]: 15%
SMILES: CO[C@@H]1[C@H](N(C)C(=O)CCC(=O)NCCC(=O)NCCC(=O)NCCC(N)=O)C[C@H]2O[C@]1(C)n1c3ccccc3c3c4c(c5c6ccccc6n2c5c31)C(=O)NC4

Activity [4]: 100%
Activity [5]: 60%
Activity [6]: 100%
Activity [7]: 53%
SMILES: CO[C@@H]1[C@H](N(C)C(=O)CCC(=O)NCCC(=O)NCCC(=O)NCCC(=O)NCCC(=O)NCCC(=O)NCCC(=O)NCCC(=O)N[C@H]2CSSC[C@@H](C(=O)NCC(N)=O)NC(=O)CNC(=O)[C@H](Cc3ccccc3)NC(=O)[C@H](C(C)C)NC(=O)[C@H](CCCNC(=N)N)NC(=O)[C@H](Cc3ccccc3)NC(=O)[C@H](C(C)C)NC2=O)C[C@H]2O[C@]1(C)n1c3ccccc3c3c4c(c5c6ccccc6n2c5c31)C(=O)NC4 ({Staurosporine-Suc-βAla-βAla-βAla-βAla-βAla-βAla-βAla}-CVFRVFGCG-NH2; disulfide 1-8)

Activity [8]: 91%
Activity [9]: 87%
Activity [10]: 33%
Activity [11]: 7.4%
Activity [12]: 100%
SMILES: CO[C@@H]1[C@H](N(C)C(=O)CCC(=O)NCCC(=O)NCCC(=O)NCCC(=O)NCCC(=O)NCCC(=O)NCCC(=O)NCCC(=O)N[C@H]2CNC(=O)C[C@@H](C(N)=O)NC(=O)CNC(=O)[C@H](Cc3ccccc3)NC(=O)[C@H](C(C)C)NC(=O)[C@H](CCCNC(=N)N)NC(=O)[C@H](Cc3ccccc3)NC(=O)[C@H](C(C)C)NC2=O)C[C@H]2O[C@]1(C)n1c3ccccc3c3c4c(c5c6ccccc6n2c5c31)C(=O)NC4 ({Staurosporine-Suc-βAla-βAla-βAla-βAla-βAla-βAla-βAla}-[Dap]VFRVFGD-NH2; lactam 1-8)
